From ChEMBL document CHEMBL3286129, “Optimization of peptidomimetic boronates bearing a P3 bicyclic scaffold as proteasome inhibitors” (Eur J Med Chem, 2014)
Activity calls are given as the source filed them. The calls are words filed in the database; no cut-off is given here.

Key:
[1] = Cytotoxicity against human melanoma cells assessed as cell growth at 10 uM relative to control; assay type: functional; settings: read-out: Activity
Outline: (§1)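 Single-concentration screen against a panel of human cancer cell lines. Each value is the mean percent growth across the cell lines of that tumour subpanel.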

[2] = Cytotoxicity against human breast cancer cells assessed as cell growth at 10 uM relative to control; assay type: functional; settings: Cancer cell lines, read-out: Activity; outline: as §1
[3] = Cytotoxicity against human ovarian cancer cells assessed as cell growth at 10 uM relative to control; assay type: functional; settings: Cancer cell lines, read-out: Activity; outline: as §1
[4] = Cytotoxicity against human leukemia cells assessed as cell growth at 10 uM relative to control; assay type: functional; settings: read-out: Activity; outline: as §1
[5] = target: T1, Proteasome Macropain subunit MB1 (Homo sapiens) (UniProt P28074); assay: Inhibition of chymotrypsin-like activity of 20S proteasome in human erythrocytes using Suc-Leu-Leu-Val-Tyr-AMC as substrate at 20 uM by fluorescence assay relative to control
T1 sequence (whole entry): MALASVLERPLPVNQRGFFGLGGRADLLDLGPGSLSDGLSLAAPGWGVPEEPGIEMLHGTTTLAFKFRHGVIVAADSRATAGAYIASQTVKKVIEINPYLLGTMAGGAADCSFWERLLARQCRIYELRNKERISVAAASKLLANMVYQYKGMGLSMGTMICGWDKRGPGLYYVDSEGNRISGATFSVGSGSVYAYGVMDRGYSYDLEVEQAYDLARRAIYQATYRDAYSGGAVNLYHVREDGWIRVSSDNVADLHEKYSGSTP
Outline: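 Single inhibitor concentration, equivalent DMSO as negative control. AMC fluorescence read at ex 380/em 460 nm; percent inhibition of ChT-L activity.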

[6] = Cytotoxicity against human prostate cancer cells assessed as cell growth at 10 uM relative to control; assay type: functional; settings: Cancer cell lines, read-out: Activity; outline: as §1
[7] = Cytotoxicity against human NSCLC cells assessed as cell growth at 10 uM relative to control; assay type: functional; settings: read-out: Activity; outline: as §1
[8] = Cytotoxicity against human colon cancer cells assessed as cell growth at 10 uM relative to control; assay type: functional; settings: Cancer cell lines, read-out: Activity; outline: as §1
[9] = Cytotoxicity against human CNSC cells assessed as cell growth at 10 uM relative to control; assay type: functional; settings: read-out: Activity; outline: as §1
[10] = Cytotoxicity against human renal cancer cells assessed as cell growth at 10 uM relative to control; assay type: functional; settings: Cancer cell lines, read-out: Activity; outline: as §1
[11] = target: Proteasome Macropain subunit (Homo sapiens) (UniProt P49721); assay: Inhibition of trypsin-like activity of 20S proteasome in human erythrocytes using Boc-Leu-Arg-Arg-AMC as substrate by fluorescence assay; assay type: cell-based
Outline: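 Human 20S proteasome 0.0025 mg/mL at 30 °C in 50 mM Tris pH 7.4, 50 mM NaCl, 0.5 mM EDTA, 0.03% SDS, 7.5% DMSO. Varied inhibitor concentrations; AMC release monitored continuously for 10 min, ex 380/em 460 nm. Ki derived from progress-curve IC50 fit.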

Chymotrypsinogen A = Chymotrypsinogen A (Bos taurus, UniProt P00766); assay: Inhibition of bovine pancreatic alpha-chymotrypsin using Suc-Leu-Leu-Val-Tyr-AMC as substrate by fluorescence assay
Outline: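 Enzyme incubated at 20 °C in 50 mM Tris pH 8.0, 100 mM NaCl, 5 mM EDTA, 7.5% DMSO with varied inhibitor concentrations. Substrate hydrolysis followed for 10 min. Ki from progress curves; mean of three determinations.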

[12] = target: T2, Proteasome Macropain subunit MB1 (Homo sapiens, UniProt P28074); assay: Inhibition of chymotrypsin-like activity of 20S proteasome in human erythrocytes using Suc-Leu-Leu-Val-Tyr-AMC as substrate by fluorescence assay
T2 sequence (P28074 whole entry): T1 sequence (whole entry)

Proteasome component C5 = target: T3, Proteasome component C5 (Homo sapiens, UniProt P20618); assay: Inhibition of PGPH-like activity of 20S proteasome in human erythrocytes using Z-Leu-Leu-Glu-AMC as substrate by fluorescence assay
T3 sequence (P20618 whole entry): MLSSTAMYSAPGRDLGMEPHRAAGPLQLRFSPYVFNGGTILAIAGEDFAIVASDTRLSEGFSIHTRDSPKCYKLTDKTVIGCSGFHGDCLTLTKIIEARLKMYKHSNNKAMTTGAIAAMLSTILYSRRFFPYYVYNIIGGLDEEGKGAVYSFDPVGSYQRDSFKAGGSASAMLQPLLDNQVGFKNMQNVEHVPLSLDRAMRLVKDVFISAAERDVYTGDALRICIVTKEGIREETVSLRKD
Outline: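 Human 20S proteasome 0.004 mg/mL, 30 °C, 50 mM Tris pH 7.5 with 25 mM KCl, 10 mM NaCl, 1 mM MgCl2, 0.03% SDS, 5% DMSO. Ki from 4-parameter IC50 fit of progress curves, corrected to zero substrate via Km. Mean of three.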

Chain of Proteasome Macropain subunit (Homo sapiens) (P49721 whole entry): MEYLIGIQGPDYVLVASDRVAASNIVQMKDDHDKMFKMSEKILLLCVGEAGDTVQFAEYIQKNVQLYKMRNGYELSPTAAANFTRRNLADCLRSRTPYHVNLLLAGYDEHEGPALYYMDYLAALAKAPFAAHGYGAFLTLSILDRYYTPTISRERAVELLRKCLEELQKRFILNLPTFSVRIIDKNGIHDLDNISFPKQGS

COc1cc2ccn(CCC(=O)N[C@@H](CC(C)C)B(O)O)c(=O)c2cc1OC
growth at 10 µM [1]: 63.7%
growth at 10 µM [2]: 56.9%
growth at 10 µM [3]: 92.6%
growth at 10 µM [4]: 59%
inhibition [5]: > 40%
growth at 10 µM [6]: 98.8%
growth at 10 µM [7]: 90.3%
growth at 10 µM [8]: 90.8%
growth at 10 µM [9]: 78.3%
growth at 10 µM [10]: 89%
inhibition [11]: inactive
Ki (Chymotrypsinogen A): Not Active
Ki ([12]; read-out: Ki): 0.085 µM

CC(C)CCNC(=O)Cn1ccc2ccccc2c1=O
growth at 10 µM [1]: 104%
growth at 10 µM [2]: 103%
growth at 10 µM [3]: 104%
growth at 10 µM [4]: 99.5%
growth at 10 µM [6]: 101%
growth at 10 µM [7]: 97.2%
growth at 10 µM [8]: 100%
growth at 10 µM [9]: 102%
growth at 10 µM [10]: 97.4%
inhibition [11]: inactive

CC(C)CCNC(=O)CCn1ccc2ccc(Br)cc2c1=O
growth at 10 µM [1]: 94%
growth at 10 µM [2]: 94.5%
growth at 10 µM [3]: 104%
growth at 10 µM [4]: 83.4%
growth at 10 µM [6]: 103%
growth at 10 µM [7]: 97.7%
growth at 10 µM [8]: 104%
growth at 10 µM [9]: 97.2%
growth at 10 µM [10]: 86.1%
inhibition [11]: inactive

COc1cc2ccn(CCC(=O)NCCC(C)C)c(=O)c2cc1OC
growth at 10 µM [1]: 106%
growth at 10 µM [2]: 103%
growth at 10 µM [3]: 103%
growth at 10 µM [4]: 108%
growth at 10 µM [6]: 103%
growth at 10 µM [7]: 99.2%
growth at 10 µM [8]: 106%
growth at 10 µM [9]: 98%
growth at 10 µM [10]: 95.3%
inhibition [11]: inactive

COc1cc2ccn(CC(=O)N[C@@H](CC(C)C)B(O)O)c(=O)c2cc1OC
growth at 10 µM [1]: 104%
growth at 10 µM [2]: 99%
growth at 10 µM [3]: 103%
growth at 10 µM [4]: 98.8%
inhibition [5]: > 40%
growth at 10 µM [6]: 100%
growth at 10 µM [7]: 102%
growth at 10 µM [8]: 104%
growth at 10 µM [9]: 99.6%
Ki (Proteasome component C5): Not Active
growth at 10 µM [10]: 98.5%
inhibition [11]: inactive
Ki (Chymotrypsinogen A): Not Active
Ki [12]: Not Active

CC(C)CCNC(=O)Cn1ccc2ccc(Br)cc2c1=O
Ki (Proteasome component C5): Not Active
inhibition [11]: inactive
Ki (Chymotrypsinogen A): Not Active
Ki ([12]; read-out: Ki): 2.34 µM
